Experiments:
Type in all cases: functional
MDA-MB-231 [1] = assay: Cell cycle arrest in estrogen receptor deficient human MDA-MB-231 cells assessed as accumulation at S phase at 100 nM after 24 hrs using propidium iodide staining by flow cytometry relative to control
Summary of the method: (§1)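 MDA-MB-231 cells in DMEM with 10% FBS and 2 mM L-glutamine, seeded at 18 × 10⁴ cells/mL. Exposed to test agent at the stated final concentration, or to 1% (v/v) ethanol vehicle, for 24, 48 or 72 h. Harvested by scraping and centrifugation, then RNase A treatment and propidium iodide DNA staining for at least 30 min at 37 °C. 10,000 cells per sample read at 488 nm by flow cytometry; mean ± SD of three experiments.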

MDA-MB-231 [2] = assay: Cell cycle arrest in estrogen receptor deficient human MDA-MB-231 cells assessed as accumulation at S phase at 100 nM after 48 hrs using propidium iodide staining by flow cytometry relative to control; summary of the method: as §1
MDA-MB-231 [3] = assay: Cell cycle arrest in estrogen receptor deficient human MDA-MB-231 cells assessed as appearance of polyploidy at 1 uM after 24 hrs using propidium iodide staining by flow cytometry relative to control; summary of the method: as §1
MDA-MB-231 [4] = assay: Cell cycle arrest in estrogen receptor deficient human MDA-MB-231 cells assessed as appearance of polyploidy at 10 nM after 48 hrs using propidium iodide staining by flow cytometry relative to control; summary of the method: as §1
MDA-MB-231 [5] = assay: Cell cycle arrest in estrogen receptor deficient human MDA-MB-231 cells assessed as accumulation at G1 phase at 10 nM after 48 hrs using propidium iodide staining by flow cytometry relative to control; summary of the method: as §1
MDA-MB-231 [6] = assay: Cell cycle arrest in estrogen receptor deficient human MDA-MB-231 cells assessed as accumulation at S phase at 10 uM after 24 hrs using propidium iodide staining by flow cytometry relative to control; summary of the method: as §1
MDA-MB-231 [7] = assay: Cell cycle arrest in estrogen receptor deficient human MDA-MB-231 cells assessed as accumulation at sub-G1 phase at 10 uM after 72 hrs using propidium iodide staining by flow cytometry relative to control; summary of the method: as §1
MDA-MB-231 [8] = assay: Cell cycle arrest in estrogen receptor deficient human MDA-MB-231 cells assessed as appearance of polyploidy at 1 uM after 72 hrs using propidium iodide staining by flow cytometry relative to control; summary of the method: as §1
MDA-MB-231 [9] = assay: Cell cycle arrest in estrogen receptor deficient human MDA-MB-231 cells assessed as accumulation at G1 phase at 10 nM after 72 hrs using propidium iodide staining by flow cytometry relative to control; summary of the method: as §1
MDA-MB-231 [10] = assay: Cell cycle arrest in estrogen receptor deficient human MDA-MB-231 cells assessed as accumulation at S phase at 1 uM after 72 hrs using propidium iodide staining by flow cytometry relative to control; summary of the method: as §1
MDA-MB-231 [11] = assay: Cell cycle arrest in estrogen receptor deficient human MDA-MB-231 cells assessed as accumulation at G2/M phase at 100 nM after 48 hrs using propidium iodide staining by flow cytometry relative to control; summary of the method: as §1
MDA-MB-231 [12] = assay: Cell cycle arrest in estrogen receptor deficient human MDA-MB-231 cells assessed as accumulation at G1 phase at 10 uM after 24 hrs using propidium iodide staining by flow cytometry relative to control; summary of the method: as §1
MDA-MB-231 [13] = assay: Cell cycle arrest in estrogen receptor deficient human MDA-MB-231 cells assessed as accumulation at G2/M phase at 1 uM after 24 hrs using propidium iodide staining by flow cytometry relative to control; summary of the method: as §1
MDA-MB-231 [14] = assay: Cell cycle arrest in estrogen receptor deficient human MDA-MB-231 cells assessed as accumulation at sub-G1 phase at 100 nM after 24 hrs using propidium iodide staining by flow cytometry relative to control; summary of the method: as §1
MDA-MB-231 [15] = assay: Cell cycle arrest in estrogen receptor deficient human MDA-MB-231 cells assessed as accumulation at G2/M phase at 10 uM after 24 hrs using propidium iodide staining by flow cytometry relative to control; summary of the method: as §1
MDA-MB-231 [16] = assay: Cell cycle arrest in estrogen receptor deficient human MDA-MB-231 cells assessed as accumulation at G1 phase at 10 uM after 72 hrs using propidium iodide staining by flow cytometry relative to control; summary of the method: as §1
MDA-MB-231 [17] = assay: Cell cycle arrest in estrogen receptor deficient human MDA-MB-231 cells assessed as accumulation at G1 phase at 10 uM after 48 hrs using propidium iodide staining by flow cytometry relative to control; summary of the method: as §1
MDA-MB-231 [18] = assay: Cell cycle arrest in estrogen receptor deficient human MDA-MB-231 cells assessed as accumulation at G2/M phase at 10 nM after 48 hrs using propidium iodide staining by flow cytometry relative to control; summary of the method: as §1
MDA-MB-231 [19] = assay: Cell cycle arrest in estrogen receptor deficient human MDA-MB-231 cells assessed as appearance of polyploidy at 100 nM after 48 hrs using propidium iodide staining by flow cytometry relative to control
Summary of the method: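 MDA-MB-231 cells seeded at 18 × 10⁴ cells/mL and exposed to 1% (v/v) ethanol vehicle or compound at final concentrations (10 nM, 100 nM, 10 µM at all times; 1 µM also at 24 and 72 h). Cells harvested after 24, 48 or 72 h and treated with RNase A and propidium iodide for at least 30 min at 37 °C. 10,000 cells read at 488 nm by flow cytometry. Percent cells per phase reported, including polyploid; mean ± SD of three experiments.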

MDA-MB-231 [20] = assay: Cell cycle arrest in estrogen receptor deficient human MDA-MB-231 cells assessed as accumulation at S phase at 10 nM after 72 hrs using propidium iodide staining by flow cytometry relative to control; summary of the method: as §1
MDA-MB-231 [21] = assay: Cell cycle arrest in estrogen receptor deficient human MDA-MB-231 cells assessed as accumulation at S phase at 10 nM after 24 hrs using propidium iodide staining by flow cytometry relative to control; summary of the method: as §1
MDA-MB-231 [22] = assay: Cell cycle arrest in estrogen receptor deficient human MDA-MB-231 cells assessed as accumulation at G2/M phase at 10 nM after 72 hrs using propidium iodide staining by flow cytometry relative to control; summary of the method: as §1
MDA-MB-231 [23] = assay: Cell cycle arrest in estrogen receptor deficient human MDA-MB-231 cells assessed as accumulation at G2/M phase at 100 nM after 24 hrs using propidium iodide staining by flow cytometry relative to control; summary of the method: as §1
MDA-MB-231 [24] = assay: Cell cycle arrest in estrogen receptor deficient human MDA-MB-231 cells assessed as accumulation at G1 phase at 10 nM after 24 hrs using propidium iodide staining by flow cytometry relative to control; summary of the method: as §1
MCF7 = assay: Cytotoxicity against human MCF7 cells expressing estrogen receptor assessed as LDH release at 10 uM
Summary of the method: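 After compound treatment, LDH was measured with a commercial LDH kit. Result is % cell lysis at 10 μM compound.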

MDA-MB-231 [25] = assay: Cell cycle arrest in estrogen receptor deficient human MDA-MB-231 cells assessed as appearance of polyploidy at 10 nM after 24 hrs using propidium iodide staining by flow cytometry relative to control; summary of the method: as §1
MDA-MB-231 [26] = assay: Cell cycle arrest in estrogen receptor deficient human MDA-MB-231 cells assessed as accumulation at G1 phase at 1 uM after 24 hrs using propidium iodide staining by flow cytometry relative to control; summary of the method: as §1
MDA-MB-231 [27] = assay: Cell cycle arrest in estrogen receptor deficient human MDA-MB-231 cells assessed as accumulation at G1 phase at 1 uM after 72 hrs using propidium iodide staining by flow cytometry relative to control; summary of the method: as §1
MDA-MB-231 [28] = assay: Cell cycle arrest in estrogen receptor deficient human MDA-MB-231 cells assessed as accumulation at sub-G1 phase at 10 uM after 48 hrs using propidium iodide staining by flow cytometry relative to control; summary of the method: as §1

Structure (SMILES): COc1ccc(C2CC(=O)N2c2cc(OC)c(OC)c(OC)c2)cc1O (centres undefined)
- Activity (MDA-MB-231 [1]): 6.05%
- Activity (MDA-MB-231 [2]): 8.9%
- Activity (MDA-MB-231 [3]): 4.31%
- Activity (MDA-MB-231 [4]): 6.1%
- Activity (MDA-MB-231 [5]): 45.25%
- Activity (MDA-MB-231 [6]): 3.72%
- Activity (MDA-MB-231 [7]): 46.49%
- Activity (MDA-MB-231 [8]): 5.97%
- Activity (MDA-MB-231 [9]): 48.24%
- Activity (MDA-MB-231 [10]): 7.76%
- Activity (MDA-MB-231 [11]): 36.42%
- Activity (MDA-MB-231 [12]): 29.3%
- Activity (MDA-MB-231 [13]): 63.16%
- Activity (MDA-MB-231 [14]): 4.88%
- Activity (MDA-MB-231 [15]): 55.36%
- Activity (MDA-MB-231 [16]): 17.14%
- Activity (MDA-MB-231 [17]): 14.44%
- Activity (MDA-MB-231 [18]): 23.71%
- Activity (MDA-MB-231 [19]): 4.61%
- Activity (MDA-MB-231 [20]): 9.08%
- Activity (MDA-MB-231 [21]): 12.55%
- Activity (MDA-MB-231 [22]): 17.68%
- Activity (MDA-MB-231 [23]): 59.43%
- Activity (MDA-MB-231 [24]): 48.33%
- Activity (MCF7): 9%
- Activity (MDA-MB-231 [25]): 2.84%
- Activity (MDA-MB-231 [26]): 19.22%
- Activity (MDA-MB-231 [27]): 14.29%
- Activity (MDA-MB-231 [28]): 51.27%

From ChEMBL document CHEMBL1629485, “Lead identification of conformationally restricted β-lactam type combretastatin analogues: synthesis, antiproliferative activity and tubulin targeting effects” (Eur J Med Chem, 2010)
